Compound activity deposited in PubChem BioAssay by several laboratories.
Mac1 fbg enh: enhancers of human CD11b/CD18 binding to fibrinogen; activation, % at 10 µM; 93,000 tested, 0.07% active; P05107+P11215; K562 CD11b/CD18 adhesion to fibrinogen, ATPlite luminescence;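 active = 10 µM primary screen giving 50% or more activity, confirmed by 40% or more on retest at that dose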
Smad3 FoxH1 inh: Smad3 (human) transcription factor binding inhibition. P84022. TR-FRET Smad3/Dy647-FoxH1 peptide binding, europium anti-His. inhibition, % at 25 µM. 88,000 tested, 0.29% active;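 active = compounds that reduce the energy-transfer binding signal between the protein and its labelled peptide by more than half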;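 note: 0% = Smad3 plus labelled peptide maximal FRET and 100% = peptide-only background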
Mac1 fbg inh: CD11b/CD18-fibrinogen binding inhibition. 93,000 tested, 0.54% active. AID 1497. K562 CD11b/CD18 adhesion to fibrinogen, ATPlite luminescence; Mn2+ added to activate the integrin. inhibition, % at 10 µM. P05107+P11215;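 active = primary inhibition of 50% or more at 10 µM, then 40% or more on retest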
Phagocytosis inh: macrophage phagocytosis inhibition. J774A.1 macrophage IgG-bead phagocytosis, imaging. inhibition, % at 5 µM. 110,000 tested, 0.07% active;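 active = inhibition above the mean of the plate negative controls plus 5 SD, cut at about 13% in these data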;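 note: phagocytic index as fraction of beads internalized from green versus red external bead signal; plate controls were DMSO negative control for no effect and cytochalasin-D positive control for full effect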
Rev-RRE block: HIV Rev-RRE protein-RNA interaction inhibition | Rev peptide-RRE RNA binding, FRET | AID 704 | inhibition, % at 8 µM | P05866 | 97,000 tested, 0.79% active;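 active = inhibition above the screen-wide mean plus 3 SD, cut at about 35% in these data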;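 note: 0% = median DMSO wells and 100% = median Neomycin B control wells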
Target sequence (P05866 whole entry, looked up): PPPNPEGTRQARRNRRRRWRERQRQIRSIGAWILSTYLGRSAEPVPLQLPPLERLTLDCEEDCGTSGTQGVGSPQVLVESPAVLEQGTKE
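Test system – labelled RRE RNA duplex and labelled Rev peptide · Reagent – labelled Rev peptide · Doses – one concentration, 8 µM nominal · Incubation – 5 + 15 min at 25 °C · Signal – FRET fluorescence readout · Read-out basis – % inhibition of FRET ratio versus controls · Control set – DMSO wells as 0% and neomycin B wells as 100% inhibition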
EphB4 antag: antagonists of human EphB4-ephrin-B2 interaction; inhibition, % at 7 µM; EphB4 LBD / TNYL-RAW-Alexa532 peptide, fluorescence polarization; 97,000 tested, 0.15% active;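 active = inhibition above the screen-wide mean inhibition plus 3 SD, cut at about 15% in these data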;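 note: 0% = DMSO wells and 100% = excess unlabeled TNYL-RAW peptide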
Starred values were filed as active, the others as inactive; [ ] = dose if it differs, or a comment. Rows were chosen to be rich in hits. Some 1.3% of all compounds tested hit in one or more screens of this group.

`COc1cccc(CNC(=O)c2cc3c(C)nc4ccccc4c3o2)c1` gave Mac1 fbg enh 5, Smad3 FoxH1 inh 1, Mac1 fbg inh 33, Phagocytosis inh -1, Rev-RRE block 7 and EphB4 antag 14.
`CC(=O)O[C@H]1CC[C@@]2(C)C(=CC[C@H]3[C@H]2CC[C@]2(C)[C@@H]4[C@@H](C)[C@]5(CC[C@H](C)CN5)O[C@@H]4C[C@@H]32)C1` gave Smad3 FoxH1 inh 8.
Screening COC(=O)c1sc(NC(=O)c2ccc(Cn3cc(Cl)cn3)o2)c(C#N)c1C returned Mac1 fbg enh -8, Smad3 FoxH1 inh -3, Mac1 fbg inh 75, Phagocytosis inh 3, Rev-RRE block 13 and EphB4 antag 7.
`Cc1ccc(C2C(C(=O)c3ccco3)=C(O)C(=O)N2c2nnc(C)s2)cc1` (centres undefined) gave Smad3 FoxH1 inh -2, Rev-RRE block 48* and EphB4 antag -1.
Screening CC(C)CO[C@H](c1ccc2c(c1)OCO2)[C@H](C)Br returned Smad3 FoxH1 inh 4.
For Cc1nc2nc(-c3ccc(Cl)cc3)cn2nc1C the results were Mac1 fbg enh -3, Smad3 FoxH1 inh 27, Mac1 fbg inh -5, Phagocytosis inh -1, Rev-RRE block 12 and EphB4 antag 6.
For COc1ccc(C(=O)NCCn2ccc3ccccc32)cc1 the results were Mac1 fbg enh 0, Smad3 FoxH1 inh -4, Mac1 fbg inh -6, Phagocytosis inh -5, Rev-RRE block 2 and EphB4 antag 1.
For COc1ccc(Cn2c(SCc3ccccc3C)nc3cc(OC)c(OC)cc3c2=N)cc1 the results were Mac1 fbg enh 135*, Mac1 fbg inh -3, Phagocytosis inh -2, Rev-RRE block 8 and EphB4 antag 14.
Cc1ccc(N2C(=O)c3cccc4c(N5CCN(C)CC5)ccc(c34)C2=O)c2cccnc12 was read as Smad3 FoxH1 inh 5, Phagocytosis inh 0, Rev-RRE block 110*[fluorescence artefact?] and EphB4 antag 2.
O=Cc1c(Sc2ccccc2)nc2ccccn2c1=O was read as Mac1 fbg enh 2, Smad3 FoxH1 inh 2, Mac1 fbg inh -33, Phagocytosis inh 2, Rev-RRE block 1 and EphB4 antag 1.
CCCN1C(=O)/C(=C/c2ccc(N3CCCC3)c(C)c2)NC1=S was read as Rev-RRE block 139*[fluorescence artefact?] and EphB4 antag 3.
For CC1=CC(C)(C)N(S(=O)(=O)c2ccc(C)cc2)c2cc(C)ccc21 the results were Mac1 fbg enh -5, Smad3 FoxH1 inh -21, Mac1 fbg inh 79*, Phagocytosis inh 4, Rev-RRE block 23 and EphB4 antag 14.
Cc1nn(-c2ccccc2)c(N2CCCC2)c1/C=C1\N=C(c2ccccc2)OC1=O was read as Phagocytosis inh -1.
Fc1ccc(NCc2cccnc2)cc1F was read as Mac1 fbg enh -1, Smad3 FoxH1 inh 11, Mac1 fbg inh -1, Rev-RRE block 41* and EphB4 antag -1.
C=CCn1c(NCCc2ccccc2)nc2c1c(=O)n(C)c(=O)n2C was read as Mac1 fbg enh -2, Smad3 FoxH1 inh 5, Mac1 fbg inh 38, Phagocytosis inh -1, Rev-RRE block 5 and EphB4 antag 16*.
COc1ccc(N(CCC#N)S(=O)(=O)c2cccc3nsnc23)cc1 was read as Phagocytosis inh -2.
Screening O[C@@H](c1cc(-c2ccccc2)nc2c1ccc1ccccc12)[C@@H]1CCCCN1 returned Smad3 FoxH1 inh 15.
Screening COCCNC(=O)c1c(N)n(CCC2=CCCCC2)c2nc3ccccc3nc12 returned Mac1 fbg enh 5, Mac1 fbg inh -14, Phagocytosis inh 0, Rev-RRE block 56* and EphB4 antag 3.
Screening CC1CCN(CC[S-])CC1.O.O.[Cl][Pt] returned Smad3 FoxH1 inh 6.
COc1ccc2c(c1)Cc1cc(N=[N+]([O-])c3ccc4c(c3)Cc3cc(OC)ccc3-4)ccc1-2 was read as Smad3 FoxH1 inh 22.
For CCn1c(CSc2nnc3ccccn23)nc2cc(C(=O)O)ccc21 the results were Mac1 fbg enh -2, Smad3 FoxH1 inh -4, Mac1 fbg inh -1, Phagocytosis inh 0, Rev-RRE block 9 and EphB4 antag 27*[fluorescence artefact?].
For OC[C@@H](O)[C@@H](O)[C@@H](O)[C@@H](O)c1nc2ccc(Cl)cc2[nH]1 the results were Smad3 FoxH1 inh -10.
CCCc1nnc(NC(=O)CNc2ccc(F)cc2)s1 was read as Mac1 fbg enh 4, Smad3 FoxH1 inh -5, Mac1 fbg inh 7, Phagocytosis inh 0, Rev-RRE block 8 and EphB4 antag 16*.
Screening O=C(/C=C/c1ccccc1Cl)NCc1ccccc1 returned Rev-RRE block 4 and EphB4 antag 16*.
